ChEMBL document CHEMBL1122848, “5-(Haloalkyl)-2'-deoxyuridines: a novel type of potent antiviral nucleoside analogue” (1985)
In brackets after ≈: the same amount, converted by molar mass.

Columns and labels:
Human alphaherpesvirus 2 = test: Minimum inhibitory concentration against HSV-2.; format: functional
Procedure, shortened: (§1)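 CPE-inhibition assay in HEp-2 cells. Compound was serially diluted 3-fold in E-MEM, then virus (HSV-1 Brand or HSV-2 K979) and a cell suspension in E-MEM plus 15% FCS were added together. Virus input gave 90–100% CPE in infected controls after 3 days. Plates were then fixed and stained, and CPE was scored.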

HEp-2 = test: Minimum toxic effect against HEp-2 cells.; format: functional, Homo sapiens
Procedure, shortened: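 Uninfected HEp-2 cells were exposed to 3-fold serial dilutions of compound in E-MEM with FCS, run alongside the CPE assay. Cell density was set to reach a monolayer in 1–2 days. Plates were fixed and stained at 3 days. MTC is the lowest concentration causing visible toxic effects.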

Human alphaherpesvirus 1 = test: Minimum inhibitory concentration against HSV-1.; format: functional; procedure, shortened: as §1
Mus musculus [1] = test: In vivo evaluation for the percent survivors in systemic HSV-1 infection of Mice administered intraperitoneally at a dose 100 mg/kg per day; format: functional; details: route intraperitoneal
Procedure, shortened: (§2)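 Systemic infection model in hairless (hr/hr) mice weighing 18–20 g, twelve per group. Mice were inoculated i.p. with HSV-1 (Brand) at 2 × 10⁵ PFU/0.2 mL per mouse. Compound was given twice a day i.p. or by oral gavage at the stated daily dose. Read-out was percent survivors.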

Mus musculus [2] = test: In vivo evaluation for the percent survivors in systemic HSV-1 infection of Mice administered through oral route at a dose 5 mg/kg per day; format: functional; procedure, shortened: as §2
Mus musculus [3] = test: Effect of delayed treatment on mortality of systemically infected mice at 25 mg/kg per day administered Intraperitoneally after 24 hr of start of treatment; format: functional; details: route intraperitoneal
Procedure, shortened: (§3)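 Hairless (hr/hr) mice, 18–20 g, ten per group, inoculated intraperitoneally with HSV-1 strain Brand at 2 × 10⁵ PFU/0.2 mL per mouse. Dosing was 25 mg/kg per day, given twice daily either intraperitoneally or orally by gavage. Treatment started at 3, 24, 48 or 72 h post-infection. Read-out was percent survivors.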

Mus musculus [4] = test: Effect of delayed treatment on mortality of systemically infected mice at 25 mg/kg per day administered Intraperitoneally after 48 hr of start of treatment; format: functional; details: route intraperitoneal; procedure, shortened: as §3
Mus musculus [5] = test: In vivo evaluation for the percent survivors in systemic HSV-1 infection of Mice administered intraperitoneally at a dose 25 mg/kg per day; format: functional; details: route intraperitoneal; procedure, shortened: as §2
Mus musculus [6] = test: Effect of delayed treatment on mortality of systemically infected mice at 25 mg/kg per day administered Intraperitoneally after 72 hr of start of treatment; format: functional; details: route intraperitoneal; procedure, shortened: as §3
Mus musculus [7] = test: In vivo evaluation for the percent survivors in systemic HSV-1 infection of Mice administered intraperitoneally at a dose 10 mg/kg per day; format: functional; details: route intraperitoneal; procedure, shortened: as §2
Mus musculus [8] = test: In vivo evaluation for the percent survivors in systemic HSV-1 infection of Mice administered intraperitoneally at a dose 1 mg/kg per day; format: functional; details: route intraperitoneal; procedure, shortened: as §2
Mus musculus [9] = test: Effect of delayed treatment on mortality of systemically infected mice at 25 mg/kg per day administered through oral route after 72 hr of start of treatment; format: functional; procedure, shortened: as §3
Mus musculus [10] = test: In vivo evaluation for the percent survivors in systemic HSV-1 infection of Mice administered intraperitoneally at a dose 50 mg/kg per day; format: functional; details: route intraperitoneal; procedure, shortened: as §2
Mus musculus [11] = test: Effect of delayed treatment on mortality of systemically infected mice at 25 mg/kg per day administered through oral route after 24 hr of start of treatment; format: functional; procedure, shortened: as §3
Mus musculus [12] = test: In vivo evaluation for the percent survivors in systemic HSV-1 infection of Mice administered through oral route at a dose 25 mg/kg per day; format: functional; procedure, shortened: as §2
Mus musculus [13] = test: In vivo evaluation for the percent survivors in systemic HSV-1 infection of Mice administered through oral route at a dose 2.5 mg/kg per day; format: functional; procedure, shortened: as §2
Mus musculus [14] = test: Effect of delayed treatment on mortality of systemically infected mice at 25 mg/kg per day administered Intraperitoneally after 3 hr of start of treatment; format: functional; details: route intraperitoneal; procedure, shortened: as §3
Mus musculus [15] = test: In vivo evaluation for the percent survivors in systemic HSV-1 infection of Mice administered through oral route at a dose 50 mg/kg per day; format: functional; procedure, shortened: as §2
Mus musculus [16] = test: Effect of delayed treatment on mortality of systemically infected mice at 25 mg/kg per day administered through oral route after 3 hr of start of treatment; format: functional; procedure, shortened: as §3
Mus musculus [17] = test: Effect of delayed treatment on mortality of systemically infected mice at 25 mg/kg per day administered through oral route after 48 hr of start of treatment; format: functional; procedure, shortened: as §3
Mus musculus [18] = test: In vivo evaluation for the percent survivors in systemic HSV-1 infection of Mice administered intraperitoneally at a dose 5 mg/kg per day; format: functional; details: route intraperitoneal; procedure, shortened: as §2
Mus musculus [19] = test: In vivo evaluation for the percent survivors in systemic HSV-1 infection of Mice administered through intraperitoneal at a dose 10 mg/kg per day; format: functional; procedure, shortened: as §2
Mus musculus [20] = test: In vivo evaluation for the percent survivors in systemic HSV-1 infection of Mice administered through intraperitoneal at a dose 100 mg/kg per day; format: functional; procedure, shortened: as §2
Mus musculus [21] = test: In vivo evaluation for the percent survivors in systemic HSV-1 infection of Mice administered through at a dose 25 mg/kg per day; format: functional; procedure, shortened: as §2
Mus musculus [22] = test: In vivo evaluation for the percent survivors in systemic HSV-1 infection of Mice administered through intraperitoneal at a dose 5 mg/kg per day; format: functional; procedure, shortened: as §2
Mus musculus [23] = test: In vivo evaluation for the percent survivors in systemic HSV-1 infection of Mice administered through intraperitoneal at a dose 1 mg/kg per day; format: functional; procedure, shortened: as §2
Mus musculus [24] = test: In vivo evaluation for the percent survivors in systemic HSV-1 infection of Mice administered through intraperitoneal at a dose 50 mg/kg per day; format: functional; procedure, shortened: as §2

| Compound | MIC (Human alphaherpesvirus 2) [µg/mL] | MTC (HEp-2) [µg/mL] | MIC (Human alphaherpesvirus 1) [µg/mL] | further results |
| --- | --- | --- | --- | --- |
| O=c1[nH]c(=O)n([C@H]2C[C@H](O)[C@@H](CO)O2)cc1I [IDOXURIDINE] | 0.3 (≈ 0.847 µM) | 100 | 0.3 (≈ 0.847 µM) | – |
| O=c1[nH]c(=O)n([C@H]2C[C@H](O)[C@@H](CO)O2)cc1CCCl | 3 (≈ 10.3 µM) | 330 | 0.03 (≈ 0.103 µM) | Survivors (Mus musculus [1]): 100%; Survivors (Mus musculus [2]): 67%; Survivors (Mus musculus [3]): 100%; Survivors (Mus musculus [4]): 80%; Survivors (Mus musculus [5]): 83%; Survivors (Mus musculus [6]): 60%; Survivors (Mus musculus [7]): 91%; Survivors (Mus musculus [8]): 75%; Survivors (Mus musculus [9]): 70%; Survivors (Mus musculus [10]): 92%; Survivors (Mus musculus [11]): 90%; Survivors (Mus musculus [12]): 100%; Survivors (Mus musculus [13]): 82%; Survivors (Mus musculus [14]): 100%; Survivors (Mus musculus [15]): 100%; Survivors (Mus musculus [16]): 80%; Survivors (Mus musculus [17]): 100%; Survivors (Mus musculus [18]): 92% |
| O=c1[nH]c(=O)n([C@@H]2C[C@H](O)[C@@H](CO)O2)cc1CCBr | > 100 | 330 | 3 (≈ 8.95 µM) | – |
| O=c1[nH]c(=O)n([C@H]2C[C@H](O)[C@@H](CO)O2)cc1CCCCl | 30 (≈ 98.4 µM) | 100 | 0.3 (≈ 0.984 µM) | – |
| Nc1ncnc2c1ncn2[C@@H]1O[C@H](CO)[C@@H](O)[C@@H]1O [VIDARABINE] | 10 (≈ 37.4 µM) | 100 | 10 (≈ 37.4 µM) | – |
| O=c1[nH]c(=O)n([C@H]2C[C@H](O)[C@@H](CO)O2)cc1CCCO | > 100 | 330 | > 100 | – |
| O=c1[nH]c(=O)n([C@H]2C[C@H](O)[C@@H](CO)O2)cc1CCO | 100 (≈ 367 µM) | 330 | 100 (≈ 367 µM) | – |
| O=c1[nH]c(=O)n([C@H]2C[C@H](O)[C@@H](CO)O2)cc1CCI | 30 (≈ 78.5 µM) | 330 | 1 (≈ 2.62 µM) | – |
| O=c1[nH]c(=O)n([C@H]2C[C@H](O)[C@@H](CO)O2)cc1/C=C/Br [BRIVUDINE] | 3 (≈ 9.01 µM) | 100 | 0.003 (≈ 0.00901 µM) | Survivors (Mus musculus [19]): 18%; Survivors (Mus musculus [2]): 0%; Survivors (Mus musculus [20]): 33%; Survivors (Mus musculus [21]): 8%; Survivors (Mus musculus [22]): 25%; Survivors (Mus musculus [23]): 33%; Survivors (Mus musculus [12]): 0%; Survivors (Mus musculus [13]): 0%; Survivors (Mus musculus [15]): 8%; Survivors (Mus musculus [24]): 33% |
| COC(=O)/C=C/c1cn([C@H]2C[C@H](O)[C@@H](CO)O2)c(=O)[nH]c1=O | 30 (≈ 96.1 µM) | 100 | 0.3 (≈ 0.961 µM) | – |
| O=c1[nH]c(=O)n(C2CC(O)C(CBr)O2)cc1CCBr (stereo not given) | 100 (≈ 251 µM) | 330 | 30 (≈ 75.4 µM) | – |
| O=c1[nH]c(=O)n([C@H]2C[C@H](O)[C@@H](CO)O2)cc1CCBr | 100 (≈ 298 µM) | 100 | 3 (≈ 8.95 µM) | – |
| O=c1[nH]c(=O)n(C2CC(O)C(CCl)O2)cc1CCCl (stereo not given) | > 100 | 330 | 100 (≈ 323 µM) | – |
| Nc1nc2c(ncn2COCCO)c(=O)[nH]1 [ACYCLOVIR] | 3 (≈ 13.3 µM) | 330 | 0.3 (≈ 1.33 µM) | Survivors (Mus musculus [19]): 83%; Survivors (Mus musculus [2]): 9%; Survivors (Mus musculus [20]): 91%; Survivors (Mus musculus [21]): 100%; Survivors (Mus musculus [22]): 75%; Survivors (Mus musculus [23]): 54%; Survivors (Mus musculus [12]): 55%; Survivors (Mus musculus [13]): 0%; Survivors (Mus musculus [15]): 92%; Survivors (Mus musculus [24]): 100% |
| O=c1[nH]c(=O)n(C2CC(O)C(CCl)O2)cc1CCCCl (stereo not given) | > 100 | 330 | > 100 | – |
| O=C([O-])P(=O)([O-])[O-].[Na+].[Na+].[Na+] [FOSCARNET SODIUM] | 30 | 330 | 10 | – |
| O=c1[nH]c(=O)n([C@@H]2C[C@H](O)[C@@H](CO)O2)cc1CCCl | 100 (≈ 344 µM) | 100 | 3 (≈ 10.3 µM) | – |
| O=c1[nH]c(=O)n(C2CC(O)C(CI)O2)cc1CCI (stereo not given) | > 100 | 100 | 30 (≈ 61 µM) | – |
| O=c1nc2c(cn1[C@H]1C[C@H](O)[C@@H](CO)O1)CCO2 | > 100 | 330 | > 100 | – |
